{"source": "paper PMC4024982", "about": "(International Journal of Nanomedicine, 2014)", "assay_type_in_all_cases": "in vivo, Sprague Dawley rats", "key": {"caspase-8": {"test_system": "caspase-8", "assay": "Immunofluorescence staining of knee joint sections", "details": "6 weeks after injection; diffuse positive staining in control", "procedure,_shortened": "(§1)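 OA knees in female 12-week-old SD rats (ACL/MCL transection plus medial meniscectomy), injected intra-articularly with 0.2 mL at 3 weeks post-surgery, uninjected controls. Joints harvested 6 weeks post-injection and formalin-fixed. Sections immunostained for MMP-9, caspase-8, TIMP-1 and collagen II using Alexa Fluor 488/594 secondary antibodies, DAPI counterstain, then examined by fluorescence microscopy.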"}, "[1]": {"test_system": "rat knee osteoarthritis model", "assay": "Micro-CT analysis of OA knee joints", "details": "6 weeks after injection", "procedure,_shortened": "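Hind limbs from OA rats (female, 12-week-old SD; ACL/MCL transection with medial meniscectomy) given 0.2 mL intra-articular injection 3 weeks post-surgery, or left uninjected. Harvested 6 weeks post-injection and formalin-fixed. Micro-CT: 80 kVp, 500 μA, 0.21 s scan, 30 calibrations, 30.74 mm fields of view. BMD measured at the lateral femoral condyle. OA graded semiquantitatively by osteophytes and joint destruction.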"}, "TIMP-1": {"test_system": "TIMP-1", "assay": "Immunofluorescence staining of knee joint sections", "details": "6 weeks after injection; diffuse positive staining in control", "procedure,_shortened": "as §1"}, "[2]": {"test_system": "rat knee osteoarthritis model", "assay": "Histological analysis, modified Mankin scoring", "details": "6 weeks after injection; scale 0–4; negative control 2.5±0.3"}}}
{"substance": "Ac-KLDLKLDLKLDL-NH2 [SAP, Ac-KLDLKLDLKLDL-NH2]", "values": [{"measurement": "caspase-8 immunofluorescence staining", "setting": "caspase-8", "result": "decreased expression"}, {"measurement": "bone mineral density (lateral femoral condyle, micro-CT)", "setting": "[1]; control 1,067.0±12.2", "result": "1,033.3±17.4"}, {"measurement": "Number of animals in each osteoarthritis grade: Grade 1", "setting": "[1]; micro-CT", "result": 1}, {"measurement": "Number of animals in each osteoarthritis grade: Grade 2", "setting": "[1]; micro-CT", "result": 0}, {"measurement": "Number of animals in each osteoarthritis grade: Grade 3", "setting": "[1]; micro-CT", "result": 2}, {"measurement": "Number of animals in each osteoarthritis grade: Grade 4", "setting": "[1]; micro-CT", "result": 1}, {"measurement": "TIMP-1 immunofluorescence staining", "setting": "TIMP-1", "result": "decreased expression"}, {"measurement": "Alcian blue staining component of modified Mankin score (proteoglycan content)", "setting": "[2]", "result": "0.5±0.3"}]}
